What all share (type): functional
For assay [1], the system named is Pseudomonas aeruginosa. Description: Antibacterial activity against Pseudomonas aeruginosa assessed as inhibition of bacterial growth after 24 hrs by CLSI protocol based two fold serial dilution method. The procedure, abridged: (§1)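 Two-fold serial broth dilution in 96-well plates following CLSI; MIC (mM) taken as the lowest concentration giving complete growth inhibition; MIC values from three independent experiments.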

In a further assay the test system is Candida parapsilosis. In words: Antifungal activity against Candida parapsilosis ATCC 22019 assessed as inhibition of fungal growth after 24 hrs by CLSI protocol based two fold serial dilution method. To be noted: Lodderomyces parapsilosis. The procedure, abridged:
as §1

The next assay deals with Aspergillus fumigatus. In words: Antifungal activity against Aspergillus fumigatus assessed as inhibition of fungal growth after 24 hrs by CLSI protocol based two fold serial dilution method. In outline:
as §1

The next assay deals with Candida tropicalis. Description: Antifungal activity against Candida tropicalis assessed as inhibition of fungal growth after 24 hrs by CLSI protocol based two fold serial dilution method. The procedure, abridged:
as §1

The subject of assay [2] is Candida albicans. In words: Antifungal activity against Candida albicans ATCC 90023 assessed as inhibition of fungal growth after 24 hrs by CLSI protocol based two fold serial dilution method. In outline: as §1
For assay [3], the system named is Candida albicans. In words: Antifungal activity against Candida albicans assessed as inhibition of fungal growth after 24 hrs by CLSI protocol based two fold serial dilution method. In outline:
as §1

A further assay relates to Acinetobacter baumannii. In words: Antibacterial activity against Acinetobacter baumannii assessed as inhibition of bacterial growth after 24 hrs by CLSI protocol based two fold serial dilution method. The procedure, abridged: as §1
Assay [4] has as its system Pseudomonas aeruginosa. In words: Antibacterial activity against Pseudomonas aeruginosa ATCC 27853 assessed as inhibition of bacterial growth after 24 hrs by CLSI protocol based two fold serial dilution method. In outline:
as §1

Assay [5] concerns Escherichia coli. In words: Antibacterial activity against Escherichia coli ATCC 25922 assessed as inhibition of bacterial growth after 24 hrs by CLSI protocol based two fold serial dilution method. In outline:
as §1

Assay [6] deals with Escherichia coli. In words: Antibacterial activity against Escherichia coli assessed as inhibition of bacterial growth after 24 hrs by CLSI protocol based two fold serial dilution method. In outline: as §1
A further assay has as its system Klebsiella pneumoniae. In words: Antibacterial activity against Klebsiella pneumoniae assessed as inhibition of bacterial growth after 24 hrs by CLSI protocol based two fold serial dilution method. In outline: as §1
Assay [7] relates to Staphylococcus aureus. In words: Antibacterial activity against Staphylococcus aureus ATCC 29213 assessed as inhibition of bacterial growth after 24 hrs by CLSI protocol based two fold serial dilution method.
Assay [8] deals with Staphylococcus aureus. Description: Antibacterial activity against Staphylococcus aureus ATCC 25923 assessed as inhibition of bacterial growth after 24 hrs by CLSI protocol based two fold serial dilution method. In outline:
as §1

In assay [9] the test system is Staphylococcus aureus. In words: Antibacterial activity against Staphylococcus aureus assessed as inhibition of bacterial growth after 24 hrs by CLSI protocol based two fold serial dilution method. In outline: as §1
The test system of another assay is Enterococcus faecalis. In words: Antibacterial activity against Enterococcus faecalis assessed as inhibition of bacterial growth after 24 hrs by CLSI protocol based two fold serial dilution method. The procedure, abridged: as §1
The test system of assay [10] is Staphylococcus aureus. In words: Antibacterial activity against methicillin-resistant Staphylococcus aureus N315 assessed as inhibition of bacterial growth after 24 hrs by CLSI protocol based two fold serial dilution method.

Molecules are shown by their SMILES. In brackets after ≈: the same amount, converted by molar mass.

`CCCCCCN1CCN(c2cc3c(cc2F)c(=O)c(-c2csc(N)n2)cn3CC)CC1`: the MIC – broadly, the least concentration at which growth counts as inhibited – in the assay with Pseudomonas aeruginosa [1] was 280 µM (≈ 128 µg/mL); in the assay with Candida parapsilosis, 560 µM (≈ 256 µg/mL); in the assay with Aspergillus fumigatus, 1120 µM (≈ 513 µg/mL); in the assay with Candida tropicalis it was 560 µM (≈ 256 µg/mL); in the assay on Candida albicans [2], 1120 µM (≈ 513 µg/mL); with Candida albicans [3], 1120 µM (≈ 513 µg/mL). For the same compound, the minimal inhibitory concentration (MIC) with Acinetobacter baumannii was determined as 70 µM (≈ 32 µg/mL); in the assay with Pseudomonas aeruginosa [4], 140 µM (≈ 64.1 µg/mL); in the assay on Escherichia coli [5] it was 140 µM (≈ 64.1 µg/mL); in the assay with Escherichia coli [6] it was 134 µM (≈ 61.3 µg/mL); in the assay on Klebsiella pneumoniae, 140 µM (≈ 64.1 µg/mL); with Staphylococcus aureus [7] it was 280 µM (≈ 128 µg/mL). The minimum inhibitory concentration (MIC) came out at 140 µM (≈ 64.1 µg/mL) with Staphylococcus aureus [8], 140 µM (≈ 64.1 µg/mL) in the assay on Staphylococcus aureus [9], 70 µM (≈ 32 µg/mL) with Enterococcus faecalis and 280 µM (≈ 128 µg/mL) in the assay with Staphylococcus aureus [10].

As to `CCn1cc(-c2csc(N)n2)c(=O)c2cc(F)c(N3CCN(Cc4ccc(Cl)c(Cl)c4)CC3)cc21`, the MIC in the assay with Pseudomonas aeruginosa [1] was 482 µM (≈ 257 µg/mL); in the assay with Candida parapsilosis, 8 µM (≈ 4.26 µg/mL); in the assay on Aspergillus fumigatus, 241 µM (≈ 128 µg/mL); in the assay on Candida tropicalis, 482 µM (≈ 257 µg/mL); with Candida albicans [2], 482 µM (≈ 257 µg/mL); in the assay on Candida albicans [3] it was 482 µM (≈ 257 µg/mL). For the same compound, the MIC with Acinetobacter baumannii is 482 µM (≈ 257 µg/mL); in the assay on Pseudomonas aeruginosa [4], 241 µM (≈ 128 µg/mL); in the assay with Escherichia coli [5] it was 15 µM (≈ 7.99 µg/mL); in the assay on Escherichia coli [6] it was 241 µM (≈ 128 µg/mL); with Klebsiella pneumoniae, 241 µM (≈ 128 µg/mL); with Staphylococcus aureus [7], 241 µM (≈ 128 µg/mL). The MIC in the assay with Staphylococcus aureus [8] stood at 241 µM (≈ 128 µg/mL); with Staphylococcus aureus [9] it was 482 µM (≈ 257 µg/mL); with Enterococcus faecalis, 30 µM (≈ 16 µg/mL); in the assay with Staphylococcus aureus [10] it was 15 µM (≈ 7.99 µg/mL).

For `CCOC(=O)CN1CCN(c2cc3c(cc2F)c(=O)c(-c2csc(N)n2)cn3CC)CC1`, the MIC in the assay with Pseudomonas aeruginosa [1] was found to be 139 µM (≈ 63.9 µg/mL); in the assay on Candida parapsilosis it was 279 µM (≈ 128 µg/mL); in the assay on Aspergillus fumigatus it was 558 µM (≈ 256 µg/mL); with Candida tropicalis, 139 µM (≈ 63.9 µg/mL); with Candida albicans [2] it was 70 µM (≈ 32.2 µg/mL); with Candida albicans [3], 70 µM (≈ 32.2 µg/mL). The MIC in the assay on Acinetobacter baumannii stood at 35 µM (≈ 16.1 µg/mL); with Pseudomonas aeruginosa [4], 70 µM (≈ 32.2 µg/mL); in the assay with Escherichia coli [5], 558 µM (≈ 256 µg/mL); with Escherichia coli [6], 279 µM (≈ 128 µg/mL); with Klebsiella pneumoniae, 139 µM (≈ 63.9 µg/mL); with Staphylococcus aureus [7] it was 139 µM (≈ 63.9 µg/mL). In addition, the minimal inhibitory concentration (MIC) amounted to 17 µM (≈ 7.81 µg/mL) in the assay on Staphylococcus aureus [8], 70 µM (≈ 32.2 µg/mL) with Staphylococcus aureus [9], 279 µM (≈ 128 µg/mL) in the assay on Enterococcus faecalis and 139 µM (≈ 63.9 µg/mL) with Staphylococcus aureus [10].

Take `CCn1cc(-c2csc(N)n2)c(=O)c2cc(F)c(N3CCN(CC(=O)N(C)C)CC3)cc21`: the MIC in the assay with Pseudomonas aeruginosa [1] worked out at 279 µM (≈ 128 µg/mL); in the assay with Candida parapsilosis it was 279 µM (≈ 128 µg/mL); in the assay with Aspergillus fumigatus, 70 µM (≈ 32.1 µg/mL); in the assay with Candida tropicalis, 70 µM (≈ 32.1 µg/mL); in the assay on Candida albicans [2] it was 140 µM (≈ 64.2 µg/mL); with Candida albicans [3] it was 70 µM (≈ 32.1 µg/mL). In addition, the minimum inhibitory concentration (MIC) with Acinetobacter baumannii worked out at 140 µM (≈ 64.2 µg/mL); with Pseudomonas aeruginosa [4], 70 µM (≈ 32.1 µg/mL); in the assay on Escherichia coli [5] it was 70 µM (≈ 32.1 µg/mL); in the assay with Escherichia coli [6], 140 µM (≈ 64.2 µg/mL); with Klebsiella pneumoniae, 35 µM (≈ 16 µg/mL); in the assay with Staphylococcus aureus [7], 70 µM (≈ 32.1 µg/mL). The MIC in the assay on Staphylococcus aureus [8] turned out to be 17 µM (≈ 7.8 µg/mL); with Staphylococcus aureus [9] it was 35 µM (≈ 16 µg/mL); with Enterococcus faecalis, 140 µM (≈ 64.2 µg/mL); in the assay on Staphylococcus aureus [10], 70 µM (≈ 32.1 µg/mL).

As for `CCn1cc(-c2csc(N)n2)c(=O)c2cc(F)c(N3CCN(C)CC3)cc21`, the minimal inhibitory concentration (MIC) in the assay with Pseudomonas aeruginosa [1] worked out at 331 µM (≈ 128 µg/mL); with Candida parapsilosis, 331 µM (≈ 128 µg/mL); in the assay on Aspergillus fumigatus it was 331 µM (≈ 128 µg/mL); with Candida tropicalis, 661 µM (≈ 256 µg/mL); with Candida albicans [2], 165 µM (≈ 63.9 µg/mL); in the assay with Candida albicans [3], 165 µM (≈ 63.9 µg/mL). The MIC in the assay on Acinetobacter baumannii turned out to be 331 µM (≈ 128 µg/mL); in the assay with Pseudomonas aeruginosa [4] it was 165 µM (≈ 63.9 µg/mL); with Escherichia coli [5] it was 165 µM (≈ 63.9 µg/mL); in the assay with Escherichia coli [6], 661 µM (≈ 256 µg/mL); in the assay with Klebsiella pneumoniae it was 83 µM (≈ 32.2 µg/mL); in the assay with Staphylococcus aureus [7], 331 µM (≈ 128 µg/mL). Further, the MIC was 41 µM (≈ 15.9 µg/mL) in the assay with Staphylococcus aureus [8], 165 µM (≈ 63.9 µg/mL) in the assay on Staphylococcus aureus [9], 331 µM (≈ 128 µg/mL) in the assay on Enterococcus faecalis and 331 µM (≈ 128 µg/mL) with Staphylococcus aureus [10].

Turning to `CCCCCCCCN1CCN(c2cc3c(cc2F)c(=O)c(-c2csc(N)n2)cn3CC)CC1`, the MIC was 264 µM (≈ 128 µg/mL) with Pseudomonas aeruginosa [1]; 264 µM (≈ 128 µg/mL) in the assay on Candida parapsilosis; 16 µM (≈ 7.77 µg/mL) with Aspergillus fumigatus; 264 µM (≈ 128 µg/mL) in the assay with Candida tropicalis; 1060 µM (≈ 512 µg/mL) in the assay with Candida albicans [2]; 1060 µM (≈ 512 µg/mL) in the assay on Candida albicans [3]. For the same compound, the minimum inhibitory concentration (MIC) in the assay with Acinetobacter baumannii worked out at 528 µM (≈ 256 µg/mL); with Pseudomonas aeruginosa [4], 264 µM (≈ 128 µg/mL); in the assay on Escherichia coli [5], 1060 µM (≈ 512 µg/mL); in the assay on Escherichia coli [6] it was 264 µM (≈ 128 µg/mL); with Klebsiella pneumoniae, 264 µM (≈ 128 µg/mL); with Staphylococcus aureus [7] it was 528 µM (≈ 256 µg/mL). In addition, the MIC in the assay on Staphylococcus aureus [8] amounted to 264 µM (≈ 128 µg/mL); in the assay on Staphylococcus aureus [9] it was 264 µM (≈ 128 µg/mL); in the assay on Enterococcus faecalis, 528 µM (≈ 256 µg/mL); in the assay with Staphylococcus aureus [10], 528 µM (≈ 256 µg/mL).

The values are drawn from ChEMBL document CHEMBL4665627 (Eur J Med Chem, 2019).
